Experimental data from publication PMC10795035 (ACS Omega, 2024).

What was measured:
[1] = Control incubation in enzyme-free reaction buffer pH 6.0; format: physicochemical; settings: enzyme free buffer pH 6.0, 37 °C, 24 h, 183 μM conjugate, RP-HPLC, n = 3
In short: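 Enzyme-free control run alongside the cathepsin B cleavage assay. Reaction buffer was 150 mM sodium acetate, 12 mM EDTA and 24 mM DTT, pH 6.0. Conjugate was added from a DMSO stock to 183 μM final and incubated at 37 °C. Aliquots were taken over 0–24 h for RP-HPLC. Peak areas at the retention times of pure drug and conjugate tracked conjugate loss and free drug appearance.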

[2] = Stability in phosphate buffer saline pH 7.4; format: physicochemical; settings: PBS pH 7.4 with 2% DMSO, 196 μM conjugate, 37 °C, 0-24 h, HPLC, n = 3
In short: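 Conjugate in PBS pH 7.4 with 2% DMSO, 196 μM final, held at 37 °C. Aliquots were withdrawn at time points over 0–24 h and analysed by HPLC. Results were plotted as areas of intact conjugate and of released free drug over time (n = 3).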

[3] = test system: U87MG cells; assay: XTT cytotoxicity assay; format: cell-based, Human; settings: for cytotoxicity on U87MG cells at 24 h: XTT assay, 24 h exposure, 5-160 nM, n = 4
In short: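 U87MG cells were kept in EMEM with 10% FBS and 1% penicillin–streptomycin at 37 °C, 5% CO2. Cells were seeded at 1 × 10^4/well and treated after 24 h with 5–160 nM test compound at 37 °C. At 24 and 72 h, XTT with electron coupling reagent was added for 3 h, then A450 was read. Values were normalized to untreated cells. Controls were 0.05% DMSO and medium. Mean ± SD, n = 4. IC50 from concentration–response curve fit.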

[4] = cited from earlier work
[5] = test system: U87MG cells with transferrin receptors blocked by excess T7-PEG4-N3; assay: T7 competition assay: transferrin receptor blocking studies; format: cell-based; settings: Homo sapiens, U-87 MG, read-out: IC50 at 72 h in TfR-blocked U87MG cells
In short: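 U87MG cells were seeded at 1 × 10^4/well and grown 24 h. Medium was replaced with medium containing a 10-fold molar excess of azido-PEG4-T7 peptide relative to conjugate for 1 h. Cells were then exposed to 5–160 nM test compound. Controls were medium, 0.05% DMSO and peptide alone. XTT read-out at 72 h, A450 relative to controls, n = 4. IC50 from concentration–response curve fit.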

[6] = test system: TfR; settings: cited from earlier work

| IC50 [5] [nM] | Compound | release of free SN-38 in enzyme free buffer [1] | stability in phosphate-buffered saline [2] | cytotoxicity on U87MG cells at 24 h [3] | potency compared to irinotecan [4] | IC50 ([3]; Homo sapiens, U-87 MG, 72 h, read-out: IC50 on U87MG cells at 72 h) [nM] | binding affinity for TfR relative to Tf [6] |
| --- | --- | --- | --- | --- | --- | --- | --- |
|  | CCc1c2c(nc3ccc(OCc4ccc(NC(=O)[C@H](C)NC(=O)[C@@H](NC(=O)CCCCCNC(=O)COCCOCCOCCNC(=O)CCCCC(=O)N5Cc6ccccc6-c6c(nnn6CCOCCOCCOCCOCCC(=O)N[C@@H](Cc6c[nH]cn6)C(=O)N[C@@H](C)C(=O)N[C@H](C(=O)N[C@@H](Cc6ccc(O)cc6)C(=O)N6CCC[C@H]6C(=O)N[C@@H](CCCNC(=N)N)C(=O)N[C@@H](Cc6c[nH]cn6)C(=O)O)[C@@H](C)CC)-c6ccccc65)C(C)C)cc4)cc13)-c1cc3c(c(=O)n1C2)COC(=O)[C@]3(O)CC [Compound T7-SN-38] | No free SN-38 was observed | very minimal decomposition or cleavage | did not exert pronounced cytotoxicity |  |  |  |
| 27.6 | CCc1c2c(nc3ccc(O)cc13)-c1cc3c(c(=O)n1C2)COC(=O)[C@]3(O)CC [SN-38, 7-Ethyl-10-hydroxycamptothecin] |  |  | did not exert pronounced cytotoxicity | 100–1000 times | 26.4 |  |
|  | His-Ala-Ile-Tyr-Pro-Arg-His [T7 peptide] |  |  |  |  |  | comparable to that of Tf |
